Source: PMC4981430 (Neuropharmacology, 2016)
Where two headings read alike, the source gives them in different places.

Tests used:
human GABAARs = human GABAARs in Xenopus laevis oocytes; ref Hammer et al., 2015; cited from earlier work
α5β2γ2 GABAARs = α5β2γ2 GABAARs (Rattus norvegicus, UniProt P18508+P19969); experiment: Whole-cell patch-clamp, potentiation of GABA; type: cell-based; settings: for Emax: HEK293, read-out: Electrophysiology Emax (potentiation)
[1] = test system: α1β2γ2, α2β3γ2, α3β3γ2 and α5β2γ2 GABAARs; experiment: Whole-cell patch-clamp in HEK293 cells, statements across the GABAAR subtypes; type: cell-based, rat; settings: up to 3 μM for DZP, and 20 μM for CBZ and NDMC
α1β2γ2 GABAARs [2] = biological target: T1, α1β2γ2 GABAARs (Rattus norvegicus, UniProt P18508+P62813); experiment: [3H]flunitrazepam binding to membranes of transfected HEK293 cells, α1β2γ2
α2β3γ2 GABAARs [3] = biological target: T2, α2β3γ2 GABAARs (Rattus norvegicus, UniProt P18508+P23576); experiment: [3H]flunitrazepam binding to membranes of transfected HEK293 cells, α2β3γ2
α2β3γ2 GABAARs [4] = biological target: T2, α2β3γ2 GABAARs; experiment: Whole-cell patch-clamp, potentiation of GABA; type: cell-based; settings: for Emax: HEK293, read-out: Electrophysiology Emax (potentiation)
α1β2γ2 GABAARs [5] = biological target: T1, α1β2γ2 GABAARs; experiment: Whole-cell patch-clamp, potentiation of GABA; type: cell-based; settings: for Emax: HEK293, read-out: Electrophysiology Emax (potentiation)
α3β3γ2 GABAARs = α3β3γ2 GABAARs (Rattus norvegicus, UniProt P18508+P20236); experiment: Whole-cell patch-clamp, potentiation of GABA; type: cell-based
[6] = test system: recombinant α2β3γ2 GABAARs; settings: cited from earlier work; for Potentiation of recombinant α2β3γ2 GABAARs, relative to chlordiazepoxide: % of that of chlordiazepoxide, ref Atack et al.
[7] = test system: locomotor activity of mice; experiment: Locomotor activity in the open field test; type: in vivo, mouse
[8] = test system: CCI model of neuropathic pain, mechanical hyperalgesia; experiment: Mechanical hyperalgesia; type: in vivo, mouse; settings: GABAAR α1(H→R) point-mutated mice, von-Frey filament stimulation, p.o.
Outline: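 Left sciatic nerve constricted proximal to the trifurcation with three loose 5-0 silk ligatures. Mice 7–10 weeks old, both sexes, wild-type or α1(H→R) point-mutated, tested blinded 7–14 days later. Dosing p.o. as a suspension in 0.9% saline/1% Tween80. Paw withdrawal threshold measured with electronic von Frey filament #7, 3–4 readings per time point. Expressed as %MPE using pre-CCI and pre-drug thresholds.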

T2 sequence (P23576 29-451): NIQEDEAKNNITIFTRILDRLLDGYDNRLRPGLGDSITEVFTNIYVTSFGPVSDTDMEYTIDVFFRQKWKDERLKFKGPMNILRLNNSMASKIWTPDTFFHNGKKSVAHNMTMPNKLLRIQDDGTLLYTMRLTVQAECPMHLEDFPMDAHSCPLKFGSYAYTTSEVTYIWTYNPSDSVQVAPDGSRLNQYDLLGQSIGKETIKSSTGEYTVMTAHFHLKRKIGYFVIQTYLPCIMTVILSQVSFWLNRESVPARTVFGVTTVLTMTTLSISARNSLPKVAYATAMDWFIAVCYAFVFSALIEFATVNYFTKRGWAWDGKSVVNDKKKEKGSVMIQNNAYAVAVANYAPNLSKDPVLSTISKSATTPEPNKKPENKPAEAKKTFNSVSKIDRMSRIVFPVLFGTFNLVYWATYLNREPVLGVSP
T2 sequence (P63079 26-473 partner): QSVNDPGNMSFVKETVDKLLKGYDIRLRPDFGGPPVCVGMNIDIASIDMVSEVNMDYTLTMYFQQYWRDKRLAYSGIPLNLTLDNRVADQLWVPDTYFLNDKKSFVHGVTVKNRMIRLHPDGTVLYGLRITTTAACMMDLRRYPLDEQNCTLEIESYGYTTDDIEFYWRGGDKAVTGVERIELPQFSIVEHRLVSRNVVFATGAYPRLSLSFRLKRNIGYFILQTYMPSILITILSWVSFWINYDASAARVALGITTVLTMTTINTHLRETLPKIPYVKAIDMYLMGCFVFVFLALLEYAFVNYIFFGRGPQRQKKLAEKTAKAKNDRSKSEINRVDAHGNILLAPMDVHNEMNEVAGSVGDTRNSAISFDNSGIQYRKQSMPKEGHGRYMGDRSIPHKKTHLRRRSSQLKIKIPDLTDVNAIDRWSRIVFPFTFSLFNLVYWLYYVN
T2 sequence (P18508 39-466): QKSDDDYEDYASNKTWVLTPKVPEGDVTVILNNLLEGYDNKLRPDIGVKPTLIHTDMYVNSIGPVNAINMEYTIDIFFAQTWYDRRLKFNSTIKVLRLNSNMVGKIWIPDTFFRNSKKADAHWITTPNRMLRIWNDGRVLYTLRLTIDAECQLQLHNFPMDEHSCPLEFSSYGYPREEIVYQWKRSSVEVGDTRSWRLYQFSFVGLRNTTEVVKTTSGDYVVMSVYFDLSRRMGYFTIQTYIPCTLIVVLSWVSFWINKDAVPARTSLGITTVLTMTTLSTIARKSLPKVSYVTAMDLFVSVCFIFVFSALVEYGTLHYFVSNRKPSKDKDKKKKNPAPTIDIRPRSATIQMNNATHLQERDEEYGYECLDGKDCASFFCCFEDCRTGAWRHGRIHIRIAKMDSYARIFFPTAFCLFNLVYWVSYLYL
T1 sequence (P62813 28-455): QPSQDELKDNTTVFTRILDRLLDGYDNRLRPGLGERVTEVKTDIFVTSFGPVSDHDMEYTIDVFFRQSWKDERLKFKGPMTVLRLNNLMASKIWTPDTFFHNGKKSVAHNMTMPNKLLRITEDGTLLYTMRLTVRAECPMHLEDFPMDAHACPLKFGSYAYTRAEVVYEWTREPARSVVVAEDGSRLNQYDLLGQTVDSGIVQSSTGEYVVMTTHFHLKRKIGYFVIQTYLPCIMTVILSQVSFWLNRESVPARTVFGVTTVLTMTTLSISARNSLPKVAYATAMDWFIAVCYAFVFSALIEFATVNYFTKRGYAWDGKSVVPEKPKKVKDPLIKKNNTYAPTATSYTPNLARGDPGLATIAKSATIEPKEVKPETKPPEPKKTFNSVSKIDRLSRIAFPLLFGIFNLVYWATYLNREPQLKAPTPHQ
T1 sequence (P63138 25-474 partner limits assumed): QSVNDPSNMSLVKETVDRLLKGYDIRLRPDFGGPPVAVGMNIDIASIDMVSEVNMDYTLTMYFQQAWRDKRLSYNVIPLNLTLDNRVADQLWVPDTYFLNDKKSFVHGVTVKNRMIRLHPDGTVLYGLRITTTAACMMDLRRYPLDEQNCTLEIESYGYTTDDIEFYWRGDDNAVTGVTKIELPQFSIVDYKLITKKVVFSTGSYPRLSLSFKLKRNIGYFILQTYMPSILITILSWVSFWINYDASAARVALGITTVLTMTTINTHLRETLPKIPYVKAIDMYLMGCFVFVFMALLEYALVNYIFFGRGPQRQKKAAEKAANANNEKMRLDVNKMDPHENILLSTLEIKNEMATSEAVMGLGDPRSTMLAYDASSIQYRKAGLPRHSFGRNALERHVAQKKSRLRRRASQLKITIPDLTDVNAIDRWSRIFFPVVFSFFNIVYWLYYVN
T1 sequence (P18508 39-466): as the sequence (P18508 39-466) above
Chain of α5β2γ2 GABAARs (P19969 32-464 limits assumed): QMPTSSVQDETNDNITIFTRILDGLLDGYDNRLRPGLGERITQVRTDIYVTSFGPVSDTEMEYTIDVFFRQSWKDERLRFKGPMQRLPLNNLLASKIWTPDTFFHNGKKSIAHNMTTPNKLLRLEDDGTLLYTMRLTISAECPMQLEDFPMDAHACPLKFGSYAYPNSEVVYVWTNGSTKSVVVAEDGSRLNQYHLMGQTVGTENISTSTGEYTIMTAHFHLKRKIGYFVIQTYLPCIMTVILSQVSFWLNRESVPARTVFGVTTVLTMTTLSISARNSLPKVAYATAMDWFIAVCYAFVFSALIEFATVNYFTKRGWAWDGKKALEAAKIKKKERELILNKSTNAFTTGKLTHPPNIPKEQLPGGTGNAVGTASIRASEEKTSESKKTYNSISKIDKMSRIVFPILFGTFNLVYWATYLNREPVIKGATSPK
Chain of α5β2γ2 GABAARs (P63138 25-474 partner limits assumed): as the sequence (P63138 25-474 partner limits assumed) above
Chain of α5β2γ2 GABAARs (P18508 39-466): as the sequence (P18508 39-466) above
Chain of α3β3γ2 GABAARs (P20236 29-493): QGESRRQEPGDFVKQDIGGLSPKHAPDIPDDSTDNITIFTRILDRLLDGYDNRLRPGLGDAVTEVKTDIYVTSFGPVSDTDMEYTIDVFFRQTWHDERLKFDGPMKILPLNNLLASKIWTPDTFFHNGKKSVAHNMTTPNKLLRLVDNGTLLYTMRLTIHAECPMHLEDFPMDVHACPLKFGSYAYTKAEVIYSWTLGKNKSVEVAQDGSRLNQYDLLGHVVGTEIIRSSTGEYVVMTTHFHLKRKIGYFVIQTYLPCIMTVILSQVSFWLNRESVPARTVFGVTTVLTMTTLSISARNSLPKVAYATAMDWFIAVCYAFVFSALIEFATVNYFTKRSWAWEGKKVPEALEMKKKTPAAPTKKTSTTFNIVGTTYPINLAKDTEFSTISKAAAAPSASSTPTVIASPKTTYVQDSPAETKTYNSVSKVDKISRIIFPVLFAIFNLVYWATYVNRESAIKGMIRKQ
Chain of α3β3γ2 GABAARs (P63079 26-473 partner): as the sequence (P63079 26-473 partner) above
Chain of α3β3γ2 GABAARs (P18508 39-466): as the sequence (P18508 39-466) above

For `CN1C(=O)CC(=O)N(c2ccccc2)c2cc(Cl)ccc21` [CBZ, clobazam], the α2/α1 selectivity ratio (human GABAARs) is listed as 1.02 ± 0.05, the EC50 (α5β2γ2 GABAARs) is listed as 500 ± 120 nM and the Emax (α5β2γ2 GABAARs) is listed as 157 ± 11%. For the same molecule, the “Direct activation of GABAAR currents” value [1] was “did not directly activate GABAAR currents”, the IC50 (α1β2γ2 GABAARs [2]) was 430 ± 130 nM and the IC50 (α2β3γ2 GABAARs [3]) was 390 ± 80 nM. It also gave an EC50 (α2β3γ2 GABAARs [4]) of 390 ± 190 nM, an Emax (α2β3γ2 GABAARs [4]) of 134 ± 16% and a α2/α1 selectivity (α2β3γ2 GABAARs [4]; determined as Emax(α2)/Emax(α1)) of 0.78 ± 0.12. For the same molecule, the EC50 (α1β2γ2 GABAARs [5]) was 610 ± 200 nM, the Emax (α1β2γ2 GABAARs [5]) was 171 ± 17% and the EC50 (α3β3γ2 GABAARs) was 1100 ± 320 nM.
In the case of `Cn1ncnc1COc1nn2c(-c3cc(F)ccc3F)nnc2cc1C(C)(C)C` [L-838,417], the “Potentiation of recombinant α2β3γ2 GABAARs” value ([6]; ref McKernan et al., 2000) is given as “about 40%”.
In the case of `CCn1ncnc1COc1nn2c(-c3ccccc3F)nnc2cc1C(C)(C)C` [TPA023, 7-(1,1-Dimethylethyl)-6-(2-ethyl-2H-1,2,4-triazol-3-ylmethoxy)-3-(2-fluor ophenyl)-1,2,4-triazolo[4,3-b]pyridazine], the “Potentiation of recombinant α2β3γ2 GABAARs, relative to chlordiazepoxide” value [6]; 2006 is given as 11%.
With `CN1C(=O)CN=C(c2ccccc2)c2cc(Cl)ccc21` [DZP, diazepam] the “Dose at which reduction in locomotor activity reached statistical significance” value ([7]; 129X1/SvJ mice, p.o., 72-120 min) was no less than 10 mg/kg, the “Effect on locomotor activity” value ([7]; C57BL/6J mice, 3, 10 and 30 mg kg−1 p.o., 72-120 min) was “dose-dependent reduction in locomotor activity” and the “Dose at which reduction in locomotor activity reached statistical significance” value ([7]; C57BL/6J mice, p.o., 72-120 min) was 1 mg/kg. For the same molecule, the “Effect on locomotor activity in HRRR mice” value ([7]; HRRR triple point-mutated mice (only α1GABAARs BDZ-sensitive), 3–10 mg kg−1 p.o.) was “completely suppressed”, the “Effect on locomotor activity in RHRR mice” value ([7]; RHRR triple point-mutated mice (only α2GABAARs BDZ-sensitive), p.o.) was “increased locomotion” and the “Dose reducing locomotor activity in RRRR mice” value ([7]; quadruple point-mutated RRRR mice, p.o.) was no less than 30 mg/kg. For the same molecule, the ED50 sedation ([7]; triple (H→R) point-mutated mice, only α1GABAARs BDZ-sensitive, p.o.) was 0.59 ± 0.08 mg/kg, the Emax (α5β2γ2 GABAARs) was 100 ± 6.4% and the “Direct activation of GABAAR currents” value [1] was “did not directly activate GABAAR currents”. It also gave an ED50 antihyperalgesia [8] of 3.4 ± 1.3 mg/kg, an Emax (α2β3γ2 GABAARs [4]) of 123 ± 11% and an Emax (α1β2γ2 GABAARs [5]) of 141 ± 17%. The “Electrophysiology Emax (potentiation)” value (α3β3γ2 GABAARs; α3β3γ2, GABA at EC10, mean ± SD) was 227 ± 15%.
For `CC(C)(O)c1cnn2c(-c3ccc(F)c(-c4c(F)cccc4C#N)c3)cnc2n1` [TPA023B], the “Potentiation of recombinant α2β3γ2 GABAARs, relative to chlordiazepoxide” value [6]; 2011 is given as 38%.
